Activity calls are given as the source filed them. The rule behind the calls is not given here.
Columns and labels:
HeLa S3 [1] = experiment: Selectivity ratio of IC50 for HDAC3 in human HeLaS3 cells to IC50 for HDAC6 in human HeLaS3 cells; format: cell-based
Outline: (§1)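 Ratio of IC50 values measured with the ELISA-based HDAC activity assay using mammalian-derived HDAC isoforms. Each IC50 is the mean of at least two independent trials with standard error.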

HeLa S3 [2] = experiment: Selectivity ratio of IC50 for HDAC3 in human HeLaS3 cells to IC50 for full length human C-terminal His-tag HDAC8 expressed in baculovirus expression system
Histone deacetylase 3 = Histone deacetylase 3 (Homo sapiens, UniProt O15379); experiment: Inhibition of HDAC3 in human HeLaS3 cells preincubated for 15 mins followed by HDAC-Glo substrate addition measured after 30 to 45 mins by ELISA; format: cell-based, HeLa S3
HeLa S3 [3] = experiment: Selectivity ratio of IC50 for HDAC1 in human HeLaS3 cells to IC50 for HDAC6 in human HeLaS3 cells; format: cell-based; outline: as §1
Histone deacetylase 8 = target: T1, Histone deacetylase 8 (Homo sapiens, UniProt Q9BY41); experiment: Inhibition of full length human C-terminal His-tag HDAC8 expressed in baculovirus expression system preincubated for 15 mins followed by HDAC-Glo substrate addition measured after 30 to 45 mins by ELISA
T1 sequence (Q9BY41 whole entry): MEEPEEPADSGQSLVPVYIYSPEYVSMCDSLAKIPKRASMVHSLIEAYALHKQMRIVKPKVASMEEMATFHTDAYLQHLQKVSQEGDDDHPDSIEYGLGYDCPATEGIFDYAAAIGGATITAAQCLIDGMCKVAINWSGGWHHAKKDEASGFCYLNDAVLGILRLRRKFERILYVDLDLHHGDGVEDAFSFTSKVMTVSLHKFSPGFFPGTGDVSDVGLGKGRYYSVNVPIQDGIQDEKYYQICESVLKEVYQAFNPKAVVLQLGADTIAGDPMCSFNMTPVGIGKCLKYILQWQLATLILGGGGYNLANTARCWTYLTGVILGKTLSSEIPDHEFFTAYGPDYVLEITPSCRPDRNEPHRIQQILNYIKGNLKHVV

HeLa S3 [4] = experiment: Selectivity ratio of IC50 for HDAC1 in human HeLaS3 cells to IC50 for full length human C-terminal His-tag HDAC8 expressed in baculovirus expression system
[5] = target: T2, Protein deacetylase HDAC6 (Homo sapiens, UniProt Q9UBN7); experiment: Inhibition of HDAC6 in human HeLaS3 cells preincubated for 15 mins followed by HDAC-Glo substrate addition measured after 30 to 45 mins by ELISA; format: cell-based, HeLa S3
T2 sequence (Q9UBN7 whole entry): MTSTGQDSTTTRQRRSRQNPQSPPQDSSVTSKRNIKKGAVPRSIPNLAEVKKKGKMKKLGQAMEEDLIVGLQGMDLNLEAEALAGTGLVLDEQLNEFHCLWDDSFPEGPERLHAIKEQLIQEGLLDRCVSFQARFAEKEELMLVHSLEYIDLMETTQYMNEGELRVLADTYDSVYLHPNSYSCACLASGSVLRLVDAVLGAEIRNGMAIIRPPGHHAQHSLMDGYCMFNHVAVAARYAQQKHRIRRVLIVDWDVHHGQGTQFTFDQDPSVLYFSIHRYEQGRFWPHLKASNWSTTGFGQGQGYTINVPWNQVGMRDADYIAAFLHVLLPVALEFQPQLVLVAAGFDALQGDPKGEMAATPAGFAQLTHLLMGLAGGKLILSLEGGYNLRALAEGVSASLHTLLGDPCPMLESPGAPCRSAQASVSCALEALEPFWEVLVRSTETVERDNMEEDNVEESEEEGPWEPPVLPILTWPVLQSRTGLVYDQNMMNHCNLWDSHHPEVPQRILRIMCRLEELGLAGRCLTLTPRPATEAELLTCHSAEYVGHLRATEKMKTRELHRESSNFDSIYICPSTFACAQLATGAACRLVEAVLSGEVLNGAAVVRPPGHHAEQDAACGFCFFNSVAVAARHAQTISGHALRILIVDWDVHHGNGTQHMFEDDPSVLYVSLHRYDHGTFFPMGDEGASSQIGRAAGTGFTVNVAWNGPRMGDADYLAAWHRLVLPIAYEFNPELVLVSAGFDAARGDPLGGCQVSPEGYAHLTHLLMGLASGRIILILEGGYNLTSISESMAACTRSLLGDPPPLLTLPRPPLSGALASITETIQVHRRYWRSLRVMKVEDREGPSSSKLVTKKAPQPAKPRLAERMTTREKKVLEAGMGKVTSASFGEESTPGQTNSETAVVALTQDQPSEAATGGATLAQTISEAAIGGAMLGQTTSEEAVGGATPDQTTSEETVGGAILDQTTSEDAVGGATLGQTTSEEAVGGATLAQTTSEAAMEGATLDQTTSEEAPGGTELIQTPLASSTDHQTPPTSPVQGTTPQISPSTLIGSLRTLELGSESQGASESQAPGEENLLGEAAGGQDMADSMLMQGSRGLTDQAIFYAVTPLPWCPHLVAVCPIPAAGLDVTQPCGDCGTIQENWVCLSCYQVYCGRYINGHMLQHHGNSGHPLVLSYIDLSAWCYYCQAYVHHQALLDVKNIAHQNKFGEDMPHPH

Histone deacetylase 1 = Histone deacetylase 1 (Homo sapiens, UniProt Q13547); experiment: Inhibition of HDAC1 in human HeLaS3 cells preincubated for 15 mins followed by HDAC-Glo substrate addition measured after 30 to 45 mins by ELISA; format: cell-based, HeLa S3
[6] = target: T3, Protein deacetylase HDAC6 (Homo sapiens) (UniProt Q9UBN7); experiment: Inhibition of HDAC6 in human HeLaS3 cells at 5 uM preincubated for 15 mins followed by HDAC-Glo substrate addition measured after 30 to 45 mins by ELISA; format: cell-based; conditions: HeLa S3
T3 sequence (whole entry): T2 sequence (Q9UBN7 whole entry)
Outline: (§2)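 ELISA-based HDAC activity assay using mammalian-derived HDAC1, -2, -3 and -6. Each analogue was screened at a single concentration, 5 or 10 μM. Data are mean percent deacetylase activity from at least three independent trials with standard error.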

[7] = target: T3, Protein deacetylase HDAC6 (Homo sapiens); experiment: Inhibition of HDAC6 in human U937 cells assessed as increase in alpha-tubulin acetylation at Lys-40 residue at 30 uM after 18 hrs by Western blot method; format: cell-based; conditions: U-937
Outline: (§3)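 U937 myeloid leukemia cells were treated with compound, with a 1% DMSO control. For the concentration series the range was 10–60 μM. Cells were then lysed, run on SDS-PAGE and Western blotted for acetyl-α-tubulin and acetyl-histone H3, with GAPDH as load control. Band intensities were quantified as fold increase, given as mean of four independent trials with standard error.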

HeLa S3 [8] = experiment: Selectivity ratio of IC50 for HDAC2 in human HeLaS3 cells to IC50 for HDAC6 in human HeLaS3 cells; format: cell-based; outline: as §1
Histone deacetylase 2 = Histone deacetylase 2 (Homo sapiens, UniProt Q92769); experiment: Inhibition of HDAC2 in human HeLaS3 cells preincubated for 15 mins followed by HDAC-Glo substrate addition measured after 30 to 45 mins by ELISA; format: cell-based, HeLa S3
HeLa S3 [9] = experiment: Selectivity ratio of IC50 for HDAC2 in human HeLaS3 cells to IC50 for full length human C-terminal His-tag HDAC8 expressed in baculovirus expression system
[10] = target: T3, Protein deacetylase HDAC6 (Homo sapiens); experiment: Inhibition of HDAC6 in human HeLaS3 cells at 10 uM preincubated for 15 mins followed by HDAC-Glo substrate addition measured after 30 to 45 mins by ELISA; format: cell-based; conditions: HeLa S3; outline: as §2
[11] = Cytotoxicity against human Jurkat cells assessed as cell viability at 10 uM after 44 hrs by MTT assay relative to control; format: functional; conditions: read-out: Activity
Outline: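 MTT viability assay in Jurkat cells at 1 and 10 μM. Data are mean percent viability from at least three independent trials with standard error.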

cells [12] = format: functional, cell-based; conditions: Homo sapiens, U-937, 44 h
cells [13] = format: functional, cell-based; conditions: Homo sapiens, MOLM-13, 44 h
[14] = target: T3, Protein deacetylase HDAC6 (Homo sapiens); experiment: Inhibition of HDAC6 in human U937 cells assessed as increase in alpha-tubulin acetylation at Lys-40 residue after 18 hrs by Western blot method; format: cell-based; conditions: U-937; outline: as §3
cells [15] = format: functional, cell-based; conditions: Homo sapiens, Jurkat, 44 h

Chain of Histone deacetylase 1 (Q13547 whole entry): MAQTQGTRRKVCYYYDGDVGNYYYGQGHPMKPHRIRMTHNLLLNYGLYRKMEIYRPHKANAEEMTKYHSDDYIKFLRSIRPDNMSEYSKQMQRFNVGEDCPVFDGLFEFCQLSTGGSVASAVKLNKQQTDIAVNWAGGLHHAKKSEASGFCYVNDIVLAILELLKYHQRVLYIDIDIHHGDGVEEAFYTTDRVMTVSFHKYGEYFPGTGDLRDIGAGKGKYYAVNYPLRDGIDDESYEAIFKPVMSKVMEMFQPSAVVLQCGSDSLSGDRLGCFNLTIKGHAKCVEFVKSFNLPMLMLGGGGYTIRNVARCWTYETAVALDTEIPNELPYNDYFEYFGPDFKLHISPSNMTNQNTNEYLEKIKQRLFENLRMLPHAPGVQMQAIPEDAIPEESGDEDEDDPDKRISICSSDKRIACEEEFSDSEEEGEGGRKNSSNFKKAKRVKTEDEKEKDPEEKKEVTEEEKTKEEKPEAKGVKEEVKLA
Chain of Histone deacetylase 3 (O15379 whole entry): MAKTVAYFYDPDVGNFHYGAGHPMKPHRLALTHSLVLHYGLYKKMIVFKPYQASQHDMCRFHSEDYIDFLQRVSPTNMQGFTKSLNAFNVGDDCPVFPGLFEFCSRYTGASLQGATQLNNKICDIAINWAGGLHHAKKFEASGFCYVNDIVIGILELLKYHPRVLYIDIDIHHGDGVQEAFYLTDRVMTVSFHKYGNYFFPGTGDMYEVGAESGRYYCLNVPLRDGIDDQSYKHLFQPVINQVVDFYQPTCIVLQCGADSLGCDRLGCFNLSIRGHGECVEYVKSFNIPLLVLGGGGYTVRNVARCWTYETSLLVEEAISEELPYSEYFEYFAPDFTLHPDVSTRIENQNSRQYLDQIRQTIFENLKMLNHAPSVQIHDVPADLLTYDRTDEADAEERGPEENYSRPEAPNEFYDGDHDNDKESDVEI
Chain of Histone deacetylase 2 (Q92769 whole entry): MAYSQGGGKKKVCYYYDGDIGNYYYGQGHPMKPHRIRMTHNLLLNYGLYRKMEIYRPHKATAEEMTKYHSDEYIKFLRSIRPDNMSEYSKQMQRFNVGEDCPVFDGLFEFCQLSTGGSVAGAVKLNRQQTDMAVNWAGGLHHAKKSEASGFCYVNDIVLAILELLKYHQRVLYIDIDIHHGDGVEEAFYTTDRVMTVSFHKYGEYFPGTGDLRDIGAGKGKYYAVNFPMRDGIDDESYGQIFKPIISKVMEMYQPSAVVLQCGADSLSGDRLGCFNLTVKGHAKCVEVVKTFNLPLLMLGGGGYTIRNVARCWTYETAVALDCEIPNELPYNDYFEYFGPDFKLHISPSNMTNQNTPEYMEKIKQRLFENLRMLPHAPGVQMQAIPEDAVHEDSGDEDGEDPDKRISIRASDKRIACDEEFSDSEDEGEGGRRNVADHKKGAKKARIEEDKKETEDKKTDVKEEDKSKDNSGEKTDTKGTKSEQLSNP

IC50 (Histone deacetylase 3) [µM]	IC50 (Histone deacetylase 8) [µM]	IC50 (Histone deacetylase 1) [µM]	inhibition [6]	IC50 (Histone deacetylase 2) [µM]	Structure (SMILES)	Ratio IC50 (HeLa S3 [2])	Ratio IC50 (HeLa S3 [4])	Ratio IC50 (HeLa S3 [9])	other results
43	1.3	48	Active	58	CCCCCC(CCCCCC(=O)Nc1ccccc1)C(=O)NO (stereo not drawn)	33 to 92	33 to 92	33 to 92	Ratio IC50 (HeLa S3 [1]): 33 to 92; Ratio IC50 (HeLa S3 [3]): 33 to 92; IC50 [5]: 0.85 µM; inhibition [7]: Active; Ratio IC50 (HeLa S3 [8]): 33 to 92
			Active		C#CCC(CCCCCC(=O)Nc1ccccc1)C(=O)NO (stereo not drawn)				
					CCCCC(CCCCCC(=O)Nc1ccccc1)C(=O)NO (stereo not drawn)				inhibition [10]: Active
	0.71				CCCCCC[C@H](CCCCCC(=O)Nc1ccccc1)C(=O)NO				
			Active		CC(CCCCCC(=O)Nc1ccccc1)C(=O)NO (stereo not drawn)				
			Active		C=CCC(CCCCCC(=O)Nc1ccccc1)C(=O)NO (stereo not drawn)				
			Active		CCC(CCCCCC(=O)Nc1ccccc1)C(=O)NO (stereo not drawn)				
91	1.2	84	Active	110	O=C(CCCCCC(Cc1ccccc1)C(=O)NO)Nc1ccccc1 (stereo not drawn)	33 to 92	33 to 92	33 to 92	Ratio IC50 (HeLa S3 [1]): 33 to 92; Ratio IC50 (HeLa S3 [3]): 33 to 92; IC50 [5]: 1.5 µM; inhibition [7]: Active; Ratio IC50 (HeLa S3 [8]): 33 to 92
			Active		CCCC(CCCCCC(=O)Nc1ccccc1)C(=O)NO (stereo not drawn)				
530	3.1	330		580	CCCCCC[C@@H](CCCCCC(=O)Nc1ccccc1)C(=O)NO	106 to 187	106 to 187	106 to 187	
98	2	180	Active	180	CCCCCCC(CCCCCC(=O)Nc1ccccc1)C(=O)NO (stereo not drawn)	49 to 300	49 to 300	49 to 300	viability at 10 µM [11]: 47%; Ratio IC50 (HeLa S3 [1]): 49 to 300; EC50 (cells [12]): 13.8 µM; Ratio IC50 (HeLa S3 [3]): 49 to 300; EC50 (cells [13]): 10.5 µM; IC50 [5]: 0.6 µM; inhibition [7]: Active; inhibition [14]: Dose-dependent effect; Ratio IC50 (HeLa S3 [8]): 49 to 300; EC50 (cells [15]): 11.8 µM
